Measured values reported in ChEMBL document CHEMBL2321775, “Synthesis and biological characterization of new aminophosphonates for mitochondrial pH determination by (31)P NMR spectroscopy” (J Med Chem, 2013).

Legend:
Liver [1] = experiment: Toxicity against Sprague-Dawley rat liver assessed as mitochondrial membrane potential incubated for 1 hr followed by compound washout measured after 10 mins; format: tissue-based
Procedure, shortened: (§1)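 Livers perfused at 37 °C with 0.1 mM compound for 1 h, then 10 min cold KH washout. Mitochondria isolated in ice-cold 0.3 M sucrose by differential centrifugation for membrane potential measurement. RCR was taken as respiration with 0.5 mM ADP divided by respiration after ADP phosphorylation ended, in KH2PO4/EDTA/MOPS/MgCl2 with glutamate 20 mM and malate 1 mM, pH 7.2, 37 °C. Mean ± SD.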

Liver [2] = experiment: Toxicity against Sprague-Dawley rat liver assessed as respiratory control ratio incubated for 1 hr followed by compound washout measured after 10 mins; format: tissue-based; procedure, shortened: as §1
NIH3T3 [3] = experiment: Cytotoxicity against mouse 3T3 cells assessed as LDH release per mg of protein at LD10 concentration after 1 hr by spectrophotometric analysis; format: cell-based; settings: nih3t3, 1 h
Procedure, shortened: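 LDH released into the supernatant was measured after 1 h with a kit and expressed per mg protein. Total LDH was obtained from a Triton X-100 (1%) lysis control. Means of 3−6 independent experiments.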

[4] = Toxicity against Chlamydomonas reinhardtii D66 assessed as loss of photosynthetic activity after 1 hr; settings: Chlamydomonas reinhardtii D66 cells, read-out: LD50
Procedure, shortened: (§2)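 Cell wall-less C. reinhardtii D66 grown in Tris acetate phosphate medium to 1−5 × 10^6 cells/mL at 25 °C. Exposed 1 h at 25 °C to 0.01−1 mM compound (DMSO ≤0.1%), under saturating light for photosynthesis or in the dark for respiration. NaHCO3 added (1 mM), then O2 measured by Clark electrode against DMSO control. LD50 is the concentration giving 50% activity loss.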

[5] = Drug uptake in Sprague-Dawley rat liver cytosol incubated for 1 hr followed by compound washout measured after 10 mins; format: ADME, tissue-based
Procedure, shortened: (§3)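 Sprague−Dawley male rat livers (120−150 g) perfused via the portal vein, non-recirculating, at 37 °C with KH bicarbonate buffer (95% O2/5% CO2, pH 7.35) at 3 mL/min/g. After 30 min equilibration, 0.1 mM compound was given for 1 h, followed by a 10 min ice-cold KH washout. Liver homogenised in 0.25 M sucrose/10 mM HEPES pH 7.5; cytosol and mitochondria separated by differential centrifugation and levels reported as μmol/g. 3−9 experiments, mean ± SD.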

[6] = (§4) Cytotoxicity against mouse 3T3 cells assessed as cell viability after 3 hrs by spectrophotometric analysis; format: cell-based, NIH3T3; settings: 3T3 cells (NIH3T3), read-out: LD50
Procedure, shortened: (§5)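 Confluent 3T3 fibroblasts (DMEM, 10% FCS, 37 °C, 5% CO2) were switched to phenol red-free DMEM with 1% glucose and exposed 3 h to compound at 0.01−5 mM final (0.1% DMSO). Cells were then given neutral red (50 μg/mL, 2% FCS MEM) for 2 h and read at 540 nm. LD50 and LD10 were taken from dose−response curves over 3−6 experiments.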

NIH3T3 [7] = experiment: as §4; format: cell-based; settings: nih3t3, 3 h; procedure, shortened: as §5
[8] = Toxicity against Chlamydomonas reinhardtii D66 assessed as loss of respiratory activity after 1 hr; settings: Chlamydomonas reinhardtii D66 cells, read-out: LD50; procedure, shortened: as §2
[9] = Drug uptake in Sprague-Dawley rat liver mitochondria incubated for 1 hr followed by compound washout measured after 10 mins; format: ADME; procedure, shortened: as §3
Liver [10] = experiment: Toxicity against Sprague-Dawley rat liver assessed as ATP content incubated for 1 hr followed by compound washout measured after 10 mins; format: tissue-based
Procedure, shortened: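 Rat livers perfused at 37 °C with KH buffer containing 0.1 mM compound for 1 h, then washed out for 10 min with cold KH. Organ freeze-clamped in liquid nitrogen and ATP measured enzymatically in perchloric extracts, given as μmol/g. Mean ± SD of 3−9 experiments.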

[11] = Dissociation constant, pKa of the compound in Krebs-Henseleit buffer; format: physicochemical
Procedure, shortened: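 31P NMR titration at 25 °C in Krebs−Henseleit buffer, with shifts referenced to external phosphoric acid and a D2O capillary as lock. Diethoxyphosphoryl shift plotted against pH (range 1.5−12) and fitted to the Henderson−Hasselbalch equation by nonlinear regression. Three independent titrations per compound, mean ± SEM.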

Liver [12] = experiment: Metabolic stability in Sprague-Dawley rat liver incubated for 1 hr followed by compound washout measured after 10 mins by 31P-NMR analysis; format: ADME, tissue-based
[13] = Drug uptake in Sprague-Dawley rat liver cytosol incubated for 1 hr followed by compound washout measured after 10 mins by 31P-NMR analysis; format: ADME, tissue-based; procedure, shortened: as §3
[14] = Drug uptake in Sprague-Dawley rat liver mitochondria incubated for 1 hr followed by compound washout measured after 10 mins by 31P-NMR analysis; format: ADME; procedure, shortened: as §3

| Structure (SMILES) | Activity (Liver [1]) [mV] | Ratio (Liver [2]) | Activity (NIH3T3 [3]) [IU] | LC50 at 1 h [4] [µM] | Drug uptake [5] [µmol/g] | CC50 at 3 h [6] [µM] | LD10 (NIH3T3 [7]) [mM] | LC50 at 1 h [8] [µM] | Drug uptake [9] [µmol/g] | Activity (Liver [10]) [µmol/g] | pKa [11] | Stability (Liver [12]) | Drug uptake [13] | Drug uptake [14] |
| --- | --- | --- | --- | --- | --- | --- | --- | --- | --- | --- | --- | --- | --- | --- |
| CC(C)(C)/[N+]([O-])=C/c1ccccc1 | 178.9 | 5.5 | 14.2 | > 500 | 0.88 | 7200 | 4.1 | > 500 | < 0.05 | 2.11 | – | – | – | – |
| CCCNC(C)(C)P(=O)(OCC)OCC | 181.3 | 5.9 | 11.9 | – | 0.56 | – | 76 | – | < 0.05 | 2.33 | 6.99 | – | – | – |
| CCOP(=O)(OCC)C1(C)CCCN1 (stereo not drawn) | – | – | 13.1 | > 1000 | – | – | 78 | > 1000 | – | – | 7.01 | – | – | – |
| CC(C)(C)/[N+]([O-])=C/c1ccc(OCCCC[P+](c2ccccc2)(c2ccccc2)c2ccccc2)cc1.[Br-] | 170.7 | 4.7 | 49.7 | 100 | 0.12 | 200 | 0.05 | 50 | 1.95 | 1.95 | – | Stable | Not Active | Active |
| CCOP(=O)(OCC)C(C)(C)NCCCC[P+](c1ccccc1)(c1ccccc1)c1ccccc1.[Br-] | – | – | 10.2 | 500 | – | 700 | 0.4 | 400 | – | – | 5.9 | – | – | – |
| CCOP(=O)(OCC)C(C)(C)NCCCCCC[P+](c1ccccc1)(c1ccccc1)c1ccccc1.[Br-] | 174.2 | 5.7 | 14.9 | 250 | 0.93 | 600 | 0.2 | 100 | 1.55 | 2.29 | 6.53 | – | – | – |
| CCOP(=O)(OCC)C(C)(C)NCCCCCCCC[P+](c1ccccc1)(c1ccccc1)c1ccccc1.[Br-] | 171.9 | 5.2 | 17.7 | 100 | 0.64 | 300 | 0.15 | 75 | 1.32 | 2.08 | 6.94 | Stable | Active | Active |
| CCOP(=O)(OCC)C(C)(C)NCCCCCCCCCCCC[P+](c1ccccc1)(c1ccccc1)c1ccccc1.[Br-] | – | – | 44.7 | < 25 | – | 100 | 0.05 | < 25 | – | – | 6.85 | – | – | – |
| CCOP(=O)(OCC)C(C)(CCC[P+](c1ccccc1)(c1ccccc1)c1ccccc1)NCC(C)C.[Br-] (racemic) | – | – | 12.9 | 300 | – | 700 | 0.5 | 300 | – | – | 5.39 | – | – | – |
| CCOP(=O)(OCC)C(NCCCC[P+](c1ccccc1)(c1ccccc1)c1ccccc1)C(C)C.[Br-] (racemic) | – | – | 10.7 | 250 | – | 600 | 0.3 | 150 | – | – | 5.47 | – | – | – |
| CCOP(=O)(OCC)C(NCCCCCC[P+](c1ccccc1)(c1ccccc1)c1ccccc1)C(C)C.[Br-] (racemic) | – | – | 15.9 | 130 | – | 500 | 0.2 | 130 | – | – | 5.99 | – | – | – |
| CCOP(=O)(OCC)C(NCCCCCCCC[P+](c1ccccc1)(c1ccccc1)c1ccccc1)C(C)C.[Br-] (racemic) | – | – | 49.4 | 25 | – | 300 | 0.05 | 25 | – | – | 6.23 | – | – | – |
| CCOP(=O)(OCC)C(NCCCCCCCCCCCC[P+](c1ccccc1)(c1ccccc1)c1ccccc1)C(C)C.[Br-] (racemic) | – | – | 52.7 | < 10 | – | 20 | 0.01 | < 10 | – | – | 6.38 | – | – | – |
| CCOP(=O)(OCC)C(NCCCCCC[P+](c1ccccc1)(c1ccccc1)c1ccccc1)C(C)(C)C.[Br-] (racemic) | – | – | 16.7 | – | – | 300 | 0.2 | – | – | – | 5.63 | – | – | – |
| CCOP(=O)(OCC)C(C)(N)CCC[P+](c1ccccc1)(c1ccccc1)c1ccccc1 (racemic) | – | – | – | – | – | – | – | – | – | – | 5.13 | – | – | – |
